Experimental data: ChEMBL document CHEMBL1128434, “Gonadotropin-releasing hormone antagonists: novel members of the azaline B family” (1995)
One block for each compound: values may come before it.

Experiments:
Rattus norvegicus [1] = organism: Rattus norvegicus; test: Effect in the anti ovulatory assay (AOA) in rats expressed as no. of rats ovulating/No of rats treated at 1.0 mg; 5/13; assay type: functional
Rattus norvegicus [2] = organism: Rattus norvegicus; test: Effect in the anti ovulatory assay (AOA) in rats expressed as no. of rats ovulating/No of rats treated at 0.5 mg; 6/7; assay type: functional
[3] = molecular target: T1, Gonadotropin-releasing hormone receptor (Rattus norvegicus) (UniProt P30969); test: Duration of action measured using castrated male rat assay to inhibit luteinizing hormone release.; fully active at 72 hr; assay type: functional
T1 sequence (whole entry): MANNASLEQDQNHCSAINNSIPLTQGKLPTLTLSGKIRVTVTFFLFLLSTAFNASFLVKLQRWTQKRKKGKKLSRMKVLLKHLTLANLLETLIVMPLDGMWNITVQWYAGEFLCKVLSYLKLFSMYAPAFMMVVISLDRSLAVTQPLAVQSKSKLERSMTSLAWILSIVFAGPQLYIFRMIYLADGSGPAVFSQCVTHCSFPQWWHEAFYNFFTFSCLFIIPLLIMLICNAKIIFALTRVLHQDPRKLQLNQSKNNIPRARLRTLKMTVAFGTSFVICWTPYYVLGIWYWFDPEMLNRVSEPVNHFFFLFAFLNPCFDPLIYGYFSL

Rattus norvegicus [4] = organism: Rattus norvegicus; test: Effect in the anti ovulatory assay (AOA) in rats expressed as no. of rats ovulating/No of rats treated at 2.5 mg; 0/7; assay type: functional
Rattus norvegicus [5] = organism: Rattus norvegicus; test: Effect in the anti ovulatory assay (AOA) in rats expressed as no. of rats ovulating/No of rats treated at 1.0 mg; 5/5; assay type: functional
Rattus norvegicus [6] = organism: Rattus norvegicus; test: Effect in the anti ovulatory assay (AOA) in rats expressed as no. of rats ovulating/No of rats treated at 2.5 mg; 4/8; assay type: functional
[7] = molecular target: T1, Gonadotropin-releasing hormone receptor (Rattus norvegicus); test: In vitro potency to inhibit GnRH-mediated LH secretion by cultured pituitary cells relative to [Ac-delta-Pro1,DFpa2,DTrp36]GnRH.; assay type: functional, cell-based; conditions: Pituitary gland cell
How it was run: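 Dispersed rat pituitary cells in culture; antagonist inhibition of GnRH-stimulated LH secretion. Potency expressed relative to standard antagonist [Ac-Δ3Pro1,D4FPhe2,DTrp3,6]GnRH taken as 1.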

Rattus norvegicus [8] = organism: Rattus norvegicus; test: Effect in the anti ovulatory assay (AOA) in rats expressed as no. of rats ovulating/No of rats treated at 2.5 mg; 0/6
Rattus norvegicus [9] = organism: Rattus norvegicus; test: Effect in the anti ovulatory assay (AOA) in rats expressed as no. of rats ovulating/No of rats treated at 2.5 mg; 0/6; assay type: functional
Rattus norvegicus [10] = organism: Rattus norvegicus; test: Effect in the anti ovulatory assay (AOA) in rats expressed as no. of rats ovulating/No of rats treated at 1.0 mg; 7/8; assay type: functional
Rattus norvegicus [11] = organism: Rattus norvegicus; test: Effect in the anti ovulatory assay (AOA) in rats expressed as no. of rats ovulating/No of rats treated at 2.5 mg; 3/7; assay type: functional
Rattus norvegicus [12] = organism: Rattus norvegicus; test: Effect in the anti ovulatory assay (AOA) in rats expressed as no. of rats ovulating/No of rats treated at 1.0 mg; 3/9; assay type: functional
[13] = molecular target: T1, Gonadotropin-releasing hormone receptor (Rattus norvegicus); test: Effect in the anti ovulatory assay (AOA) in rats expressed as no. of rats ovulating/No of rats treated at 2.5 mg; 0/8; assay type: functional
Rattus norvegicus [14] = organism: Rattus norvegicus; test: Effect in the anti ovulatory assay (AOA) in rats expressed as no. of rats ovulating/No of rats treated at 1.0 mg; 1/8; assay type: functional
Rattus norvegicus [15] = organism: Rattus norvegicus; test: Effect in the anti ovulatory assay (AOA) in rats expressed as no. of rats ovulating/No of rats treated at 0.5 mg; 10/14; assay type: functional
Rattus norvegicus [16] = organism: Rattus norvegicus; test: Effect in the anti ovulatory assay (AOA) in rats expressed as no. of rats ovulating/No of rats treated at 0.5 mg; 8/8; assay type: functional
Rattus norvegicus [17] = organism: Rattus norvegicus; test: Effect in the anti ovulatory assay (AOA) in rats expressed as no. of rats ovulating/No of rats treated at 1.0 mg; 4/8; assay type: functional

SMILES: CC(=O)N[C@H](Cc1ccc2ccccc2c1)C(=O)N[C@H](Cc1ccc(Cl)cc1)C(=O)N[C@H](Cc1cccnc1)C(=O)N[C@@H](CO)C(=O)N[C@@H](Cc1ccc(NC(=O)CCl)cc1)C(=O)N[C@H](Cc1ccc(NC(=O)CCl)cc1)C(=O)N[C@@H](CC(C)C)C(=O)N[C@@H](CCCCNC(C)C)C(=O)N1CCC[C@H]1C(=O)N[C@H](C)N
No. of rats ovulated (Rattus norvegicus [5]): 5
No. of rats ovulated (Rattus norvegicus [6]): 4

SMILES: CC(=O)N[C@H](Cc1ccc2ccccc2c1)C(=O)N[C@H](Cc1ccc(Cl)cc1)C(=O)N[C@H](Cc1cccnc1)C(=O)N[C@@H](CO)C(=O)N[C@@H](Cc1ccc(N)cc1)C(=O)N[C@H](Cc1ccc(N)cc1)C(=O)N[C@@H](CC(C)C)C(=O)N[C@@H](CCCCNC(C)C)C(=O)N1CCC[C@H]1C(=O)N[C@H](C)N
Relative potency [7]: 0.74
No. of rats ovulated (Rattus norvegicus [8]): 0
No. of rats ovulated (Rattus norvegicus [9]): 0
Duration of action [3]: 72 h
No. of rats ovulated (Rattus norvegicus [10]): 7

SMILES: CC(=O)N[C@H](Cc1ccc2ccccc2c1)C(=O)N[C@H](Cc1ccc(Cl)cc1)C(=O)N[C@H](Cc1cccnc1)C(=O)N[C@@H](CO)C(=O)N[C@@H](Cc1ccc(NC(=O)c2cnccn2)cc1)C(=O)N[C@H](Cc1ccc(NC(=O)c2cnccn2)cc1)C(=O)N[C@@H](CC(C)C)C(=O)N[C@@H](CCCCNC(C)C)C(=O)N1CCC[C@H]1C(=O)N[C@H](C)N
No. of rats ovulated (Rattus norvegicus [16]): 8
No. of rats ovulated (Rattus norvegicus [17]): 4

Further lines, with some results ahead:

Duration of action [3]: 72 h
SMILES: CC(=O)Nc1ccc(C[C@H](NC(=O)[C@H](CO)NC(=O)[C@@H](Cc2cccnc2)NC(=O)[C@@H](Cc2ccc(Cl)cc2)NC(=O)[C@@H](Cc2ccc3ccccc3c2)NC(C)=O)C(=O)N[C@H](Cc2ccc(NC(C)=O)cc2)C(=O)N[C@@H](CC(C)C)C(=O)N[C@@H](CCCCNC(C)C)C(=O)N2CCC[C@H]2C(=O)N[C@H](C)N)cc1
No. of rats ovulated (Rattus norvegicus [1]): 5
No. of rats ovulated (Rattus norvegicus [2]): 6
No. of rats ovulated (Rattus norvegicus [4]): 0

Relative potency [7]: 1.1
SMILES: CC(=O)N[C@H](Cc1ccc2ccccc2c1)C(=O)N[C@H](Cc1ccc(Cl)cc1)C(=O)N[C@H](Cc1cccnc1)C(=O)N[C@@H](CO)C(=O)N[C@@H](Cc1ccc(Nc2n[nH]c(N)n2)cc1)C(=O)N[C@H](Cc1ccc(Nc2n[nH]c(N)n2)cc1)C(=O)N[C@@H](CC(C)C)C(=O)N[C@@H](Cc1ccc(CNC(C)C)cc1)C(=O)N1CCC[C@H]1C(=O)N[C@H](C)N
No. of rats ovulated (Rattus norvegicus [11]): 3

No. of rats ovulated [13]: 0
Duration of action [3]: 72 h
SMILES: CC(=O)N[C@H](Cc1ccc2ccccc2c1)C(=O)N[C@H](Cc1ccc(Cl)cc1)C(=O)N[C@H](Cc1cccnc1)C(=O)N[C@@H](CO)C(=O)N[C@@H](Cc1ccc(NC=O)cc1)C(=O)N[C@H](Cc1ccc(NC=O)cc1)C(=O)N[C@@H](CC(C)C)C(=O)N[C@@H](CCCCNC(C)C)C(=O)N1CCC[C@H]1C(=O)N[C@H](C)N
No. of rats ovulated (Rattus norvegicus [12]): 3

Relative potency [7]: 0.21
Duration of action [3]: 72 h
SMILES: CC(=O)N[C@H](Cc1ccc2ccccc2c1)C(=O)N[C@H](Cc1ccc(Cl)cc1)C(=O)N[C@H](Cc1cccnc1)C(=O)N[C@@H](CO)C(=O)N[C@@H](Cc1ccc(NC(=O)CCCNc2n[nH]c(N)n2)cc1)C(=O)N[C@H](Cc1ccc(NC(=O)CCCNc2n[nH]c(N)n2)cc1)C(=O)N[C@@H](CC(C)C)C(=O)N[C@@H](CCCCNC(C)C)C(=O)N1CCC[C@H]1C(=O)N[C@H](C)N
No. of rats ovulated (Rattus norvegicus [14]): 1
No. of rats ovulated (Rattus norvegicus [15]): 10
